The text below walks through data of ChEMBL document CHEMBL4765343, “Design and synthesis of novel SCM-198 analogs as cardioprotective agents: Structure-activity relationship studies and biological evaluations” (Eur J Med Chem, 2020).

Data set [1] is described as follows: Toxicity in C57BL/6J mouse assessed as loss of body weight at 5 mg/kg, ip administered for 7 consecutive days. Particulars: in vivo, 168 h, time 7 day. The format is organism-based.
Data set [2] concerns H9c2. As to the kind of experiment: Antiapoptotic activity in rat H9c2 cells assessed as reduction in H2O2-induced mitochondrial membrane potential loss at 1 uM preincubated for 4 hrs followed by H2O2 stimulation for 1 hr by JC1 staining based fluorescence microscopic analysis. The format is functional, cell-based. Particulars: time 5.0 hrs. In outline:
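Pretreatment 4 h before 400 nM H2O2. Cells washed in cold PBS pH 7.4 and loaded with 0.5 μg/mL JC-1 for 40 min at 37 °C, washed, then viewed at once by fluorescence microscopy. Monomer read at ex 490/em 535 nm, aggregate at ex 525/em 600 nm. Ratio taken from three independent fields per group, mean ± SD.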

Data set [3] has as its system H9c2. As to the kind of experiment: Anti-oxidative effect in rat H9c2 cells assessed as reduction in H2O2-induced MnSOD activity at 10 uM preincubated for 4 hrs followed by H2O2 stimulation for 1 hr by WST-8 assay. The note with it: time 5.0 hrs. In kind it is functional, cell-based. In outline:
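H9c2 cells (ATCC) grown in high-glucose DMEM with 10% FBS at 37 °C, 5% CO2, used at 80-90% confluence and serum-starved 12 h. Compound given 4 h, then medium replaced by DMEM with 500 nM H2O2 for 1 h. Lysate spun 15,000g for 15 min. Cu/Zn SOD blocked with 1 mmol/L KCN, MnSOD read by WST-8 kit, expressed as U/mg protein.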
In general terms: Formazan colour is commonly taken as a measure of viable cells.

Data set [4] can be described thus: Apparent volume of distribution during terminal phase in Sprague-Dawley rat at 10 mg/kg, po measured upto 24 hrs by LC-MS/MS analysis. The format is ADME, organism-based. The note with it: in vivo, read-out: Vz/F.
The nature of data set [5]: Cmax in Sprague-Dawley rat at 10 mg/kg, po measured upto 24 hrs by LC-MS/MS analysis. Particulars: in vivo. In kind it is ADME, organism-based. On the set-up: route oral, dose 10 mg/kg, time <=24.
Data set [6] in a line: Half life in Sprague-Dawley rat at 1 mg/kg, iv measured upto 24 hrs by LC-MS/MS analysis. In kind it is ADME, organism-based. The note with it: in vivo.
Data set [7] in a line: AUCinfinity in Sprague-Dawley rat at 1 mg/kg, iv measured upto 24 hrs by LC-MS/MS analysis. On the set-up: route intravenous, dose 1 mg/kg, time <=24. In kind it is ADME, organism-based. The note with it: in vivo. The essentials: (§1)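 Male Sprague-Dawley rats, fasted, N = 3, given a single 1 mg/kg intravenous dose. Plasma separated by centrifugation and drug quantified by LC-MS/MS. Values reported as mean ± SD.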

Data set [8] has as its system H9c2. Description: Antiapoptotic activity in rat H9c2 cells assessed as restoration of H2O2-induced bcl-2 downregulation at 1 uM preincubated for 4 hrs followed by H2O2 stimulation for 1 hr by Western blotting analysis. The format is functional, cell-based. Particulars: time 5.0 hrs. The essentials:
(§2)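 Serum-starved (12 h) H9c2 cells were pretreated 4 h, then exposed to 500 nM H2O2 in DMEM for 1 h. Lysis on ice with protease/phosphatase inhibitors, then 13,000 g at 4 °C for 15 min. 20 μg protein run on 8-12% SDS-PAGE and blotted to PVDF. Probed overnight at 4 °C for caspase-3, pro-caspase-3, Bcl-2 and GAPDH, with chemiluminescent detection.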
(In general: In western blotting, separated proteins are transferred to a membrane and probed.)

For data set [9], the system named is Mus musculus. As to the kind of experiment: Cardioprotective activity in C57BL/6J mouse model of LAD coronary artery ligation-induced acute myocardial infarction assessed as reduction in cardiomyocytes damage at 5 mg/kg, ip pretreated for 7 consecutive days followed by LAD coronary artery ligation after compound treatment for another 3 days by hematoxylin and eosin staining based assay. The format is functional, organism-based. Particulars: time 10.0 day. In outline: (§3)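 Eight-week C57BL/6J mice received 5 mg/kg/day i.p. (saline vehicle) for 7 days before permanent LAD ligation, then 3 further days. Paraffin heart sections deparaffinised, stained with hematoxylin 10 min, differentiated in 0.1% HCl, counterstained with eosin 3-5 min, then examined by light microscopy.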

Data set [10] is described as follows: Half life in Sprague-Dawley rat at 10 mg/kg, po measured upto 24 hrs by LC-MS/MS analysis. Particulars: in vivo. In kind it is ADME, organism-based.
Data set [11] deals with H9c2. Description: Antioxidant activity in rat H9c2 cells assessed as protection against H2O2-induced hypoxic injury by measuring cell viability at 10 uM preincubated for 4 hrs followed by H2O2 stimulation for 1 hr by MTT assay relative to control. The format is functional. In outline:
(§4)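 H9c2 cells at 1 × 10^5 cells/mL, 100 μL per well in triplicate, left 18 h. Compound diluted in DMSO; DMSO alone as negative control. 4 h pretreatment, then 400 nM H2O2 for 1 h. Medium removed and MTT added for 2-4 h, formazan dissolved in DMSO, absorbance at 570 nm. Medium-only wells gave the blank.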

The nature of data set [12]: Toxicity in C57BL/6J mouse assessed as diarrhea at 5 mg/kg, ip administered for 7 consecutive days. In kind it is organism-based. The note with it: in vivo, 168 h, time 7 day.
The subject of data set [13] is Mus musculus. Description: Cardioprotective activity in C57BL/6J mouse model of LAD coronary artery ligation-induced acute myocardial infarction assessed as reduction in myocardial infarct size at 5 mg/kg, ip pretreated for 7 consecutive days followed by LAD coronary artery ligation after compound treatment for another 3 days by TTC staining based assay. The format is functional, organism-based. Particulars: time 10.0 day. The essentials:
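Male/female not stated; 8-week C57BL/6J mice given daily ip doses in saline vehicle for 7 d, then permanent LAD ligation, with dosing continued 3 more days to sacrifice. Under isoflurane, hearts perfused with saline plus 40 mM KCl, cut into 4-5 transverse slices, stained with 1% TTC pH 7.4 at 37 °C for 20 min, formalin-fixed; infarct area by planimetry as % of LV area; N = 6-7 per group.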

Data set [14] is described as follows: Apparent clearance in Sprague-Dawley rat at 10 mg/kg, po measured upto 24 hrs by LC-MS/MS analysis. Particulars: in vivo. The format is ADME, organism-based.
Data set [15] is described as follows: Oral bioavailability in Sprague-Dawley rat at 10 mg/kg measured upto 24 hrs by LC-MS/MS analysis. The format is ADME, organism-based. The note with it: in vivo.
For data set [16], the system named is H9c2. As to the kind of experiment: Antiapoptotic activity in rat H9c2 cells assessed as reduction in H2O2-induced caspase-3 activation at 1 uM preincubated for 4 hrs followed by H2O2 stimulation for 1 hr by Western blotting analysis. In kind it is functional, cell-based. The note with it: time 5.0 hrs. In outline:
as §2

The nature of data set [17]: AUCinfinity in Sprague-Dawley rat at 10 mg/kg, po measured upto 24 hrs by LC-MS/MS analysis. In kind it is ADME, organism-based. On the set-up: route oral, dose 10 mg/kg, time <=24. The note with it: in vivo. In outline: (§5)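 A single 10 mg/kg oral (i.g.) dose was given to male Sprague-Dawley rats, N = 3. Plasma was harvested by centrifugation and measured by LC-MS/MS. Values reported as mean ± SD.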

Data set [18] deals with H9c2. Description: Antioxidant activity in rat H9c2 cells assessed as protection against H2O2-induced hypoxic injury by measuring cell viability at 1 uM preincubated for 4 hrs followed by H2O2 stimulation for 1 hr by MTT assay relative to control. The format is functional. The essentials: as §4
For data set [19], the system named is H9c2. Description: Antioxidant activity in rat H9c2 cells assessed as protection against H2O2-induced hypoxic injury by measuring cell viability at ED50 concentration preincubated for 4 hrs followed by H2O2 stimulation for 1 hr by MTT assay relative to control. The format is functional. Particulars: time 5 hrs. The essentials:
(§6)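 ED50 taken from log dose against % viability. Viability also reported at the EC50 concentration. Means ± SEM from three independent experiments.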

The test system of data set [20] is H9c2. Description: Cytoprotective activity against H2O2-induced injury in rat H9c2 cells assessed as reduction in LDH release at 1 uM preincubated for 4 hrs followed by H2O2 stimulation for 1 hr by LDH assay. In kind it is functional, cell-based. The note with it: time 5.0 hrs. The essentials:
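Cells at 5 × 10^4 per well in triplicate, 18 h, then 4 h compound and 1 h H2O2. Model wells had H2O2 without compound; controls had DMSO. 50 μL medium mixed with 2X LDH assay buffer, kept in the dark at 22-25 °C for 10-30 min, read at 490-520 nm. Activity blank-subtracted, normalised to BCA protein of the lysed cells, and expressed relative to model wells.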
(In general: Release of lactate dehydrogenase indicates damage to the cell membrane.)

Data set [21] relates to Mus musculus. As to the kind of experiment: Cardioprotective activity in C57BL/6J mouse model of LAD coronary artery ligation-induced acute myocardial infarction assessed as reduction in epimyocardium damage at 5 mg/kg, ip pretreated for 7 consecutive days followed by LAD coronary artery ligation after compound treatment for another 3 days by hematoxylin and eosin staining based assay. Particulars: time 10.0 day. In kind it is functional, organism-based. The essentials: as §3

Data set [22] relates to H9c2. As to the kind of experiment: Antioxidant activity in rat H9c2 cells assessed as protection against H2O2-induced hypoxic injury by measuring cell viability preincubated for 4 hrs followed by H2O2 stimulation for 1 hr by MTT assay relative to control. In kind it is functional. The note with it: time 5 hrs, read-out: ED50 (the source's name). In outline:
as §6

Data set [23] in a line: Cmax in Sprague-Dawley rat at 1 mg/kg, iv measured upto 24 hrs by LC-MS/MS analysis. In kind it is ADME, organism-based. On the set-up: route intravenous, dose 1 mg/kg, time <=24. Particulars: in vivo.
For data set [24], the system named is Mus musculus. As to the kind of experiment: Cardioprotective activity in C57BL/6J mouse model of LAD coronary artery ligation-induced acute myocardial infarction assessed as reduction in apoptosis of cardiomyocytes at 5 mg/kg, ip pretreated for 7 consecutive days followed by LAD coronary artery ligation after compound treatment for another 3 days by TUNEL staining based assay. In kind it is functional, organism-based. Particulars: time 10.0 day. The essentials:
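C57BL/6J mice, 8 weeks old, given compound i.p. in saline vehicle daily for 7 days, then permanent LAD ligation with body temperature held at 37 °C. Dosing continued 3 more days until sacrifice. Sections treated with proteinase K, then TdT reaction 30 min at 37 °C and DAPI counterstain. TUNEL-positive nuclei in border area counted as % of DAPI nuclei, N = 4 per group.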

Data set [25] in a line: Apparent volume of distribution during terminal phase in Sprague-Dawley rat at 1 mg/kg, iv measured upto 24 hrs by LC-MS/MS analysis. In kind it is ADME, organism-based. Particulars: in vivo.
The nature of data set [26]: AUClast in Sprague-Dawley rat at 1 mg/kg, iv measured upto 24 hrs by LC-MS/MS analysis. In kind it is ADME, organism-based. On the set-up: route intravenous, dose 1 mg/kg, time <=24. The note with it: in vivo. The essentials:
as §1

Data set [27] in a line: AUClast in Sprague-Dawley rat at 10 mg/kg, po measured upto 24 hrs by LC-MS/MS analysis. On the set-up: route oral, dose 10 mg/kg, time <=24. Particulars: in vivo. In kind it is ADME, organism-based. The essentials:
as §5

The source made the active and inactive calls. No cut-off for these calls is given here.

What is called Cmax is the maximum level reached in the sampled fluid or tissue. Broadly, the half-life is how long it takes for the measured level to halve. A higher half-life goes with slow decline. A word on the AUC(0-inf): it is total exposure, with the tail of the curve extrapolated. High values mean high exposure, low ones low exposure. As a reminder, the CL/F is the apparent clearance, not corrected for the fraction that reaches the circulation. Usually bioavailability stands for dose-corrected exposure relative to a reference, in per cent. The AUC(0-t) is exposure summed from dosing to a finite time, without extrapolation to infinity. In the case of `COc1cccc(C(=O)OCCCCNC(=N)N)c1OC`, the Activity entry in data set [1] is listed as “Non-Toxic”; in the data set on H9c2 [11], 65.3%; in data set [12], “Non-Toxic”; in the data set on H9c2 [18], 69.3%; with H9c2 [19], 62.8%. Further, the outcome in the data set with H9c2 [2], in the data set with H9c2 [3], in the data set on H9c2 [8], in the data set on Mus musculus [9], with Mus musculus [13] and in the data set on H9c2 [16] was Active. Also, the result with H9c2 [20], with Mus musculus [21] and with Mus musculus [24] was Active. Moreover, in [4], the Vd/F came out at 43.7 L/kg. In addition, the Cmax in data set [5] stood at 621 ng/mL; in data set [23] it was 764 ng/mL. For the same molecule, the values for the half-life in data set [6] and in data set [10] were 1.63 h and 4.87 h, respectively. Also, the AUC(0-inf) amounted to 895 ng·h/mL in data set [7] and 1680 ng·h/mL in data set [17]. Also, the CL/F in data set [14] is 92.9 mL/min/kg. Further, the bioavailability in data set [15] came to 18.5%. Also, in the data set on H9c2 [22], the EC50 was 142 nM. In data set [25], the Vz/F came out at 3.766 L/kg. Further, the values for the area under the curve AUC(0-t) at 24 h in [26] and in data set [27] were 882 ng·h/mL and 1630 ng·h/mL, respectively.
Take `CCN(CC)CCOC(=O)c1cc(OC)c(O)c(OC)c1`: the figures for the Activity in the data set with H9c2 [11], in the data set on H9c2 [18] and in the data set with H9c2 [19] were 66.8%, 61.1% and 51.7%, respectively. Also, the EC50 in the data set on H9c2 [22] came out at 207 nM.
In the case of `COc1cc(C(=O)OCCCCNC(=N)N)cc(OC)c1OC(C)=O`, the Activity in the data set with H9c2 [11] stood at 55.2%; in the data set on H9c2 [18] it was 52.3%.
